pIC50, pKi: −log10 of the molar value. Activity calls are given as the source filed them. The rule behind the calls is not given here.
Legend:
[1] = target: T1, Cyclin-dependent kinase 5/CDK5 activator 1 (Homo sapiens, UniProt Q00535+Q15078); assay: Inhibition of recombinant full length N-terminal GST tagged human CDK5/p25 expressed in baculovirus infected sf9 cells using histone H1 as substrate at 10 uM measured after 60 mins in presence of ATP by ADP-Glo kinase assay relative to control
Target sequence in this assay (Q00535 whole entry): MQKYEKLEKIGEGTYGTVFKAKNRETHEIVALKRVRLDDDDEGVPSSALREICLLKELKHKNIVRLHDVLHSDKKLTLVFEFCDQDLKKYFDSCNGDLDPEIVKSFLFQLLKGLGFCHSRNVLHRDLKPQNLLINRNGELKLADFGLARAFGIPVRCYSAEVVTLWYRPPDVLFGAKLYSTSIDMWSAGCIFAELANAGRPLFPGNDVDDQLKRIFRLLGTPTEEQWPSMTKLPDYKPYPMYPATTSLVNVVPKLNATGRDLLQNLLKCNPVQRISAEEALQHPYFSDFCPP
Target sequence in this assay (Q15078 99-307 partner limits assumed): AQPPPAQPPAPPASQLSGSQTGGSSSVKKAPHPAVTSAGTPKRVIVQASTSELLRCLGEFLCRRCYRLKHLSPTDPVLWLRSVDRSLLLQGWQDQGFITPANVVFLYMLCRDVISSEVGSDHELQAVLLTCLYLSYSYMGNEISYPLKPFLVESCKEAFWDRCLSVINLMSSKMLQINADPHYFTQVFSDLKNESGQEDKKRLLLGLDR

[2] = target: CDK2/Cyclin A2 (Homo sapiens) (UniProt P24941+P20248); assay: Inhibition of recombinant full length N-terminal GST tagged human CDK2/CyclinA expressed in baculovirus infected sf9 cells using histone H1 as substrate at 10 uM measured after 30 mins in presence of ATP by ADP-Glo kinase assay relative to control
[3] = target: Cyclin-dependent kinase 5/CDK5 activator 1 (Homo sapiens, UniProt Q00535); assay: (§1) Inhibition of recombinant full length N-terminal GST tagged human CDK5/p25 expressed in baculovirus infected sf9 cells using histone H1 as substrate measured after 60 mins in presence of ATP by ADP-Glo kinase assay; type: cell-based
[4] = target: Cyclin-dependent kinase 1/cyclin B1 (Homo sapiens, UniProt P06493); assay: Inhibition of CDK1/CyclinB1 (unknown origin) using histone H1 (GGGPATPKKAKKL) as substrate incubated for 80 mins in presence of ATP by ADP-Glo kinase assay; type: protein-complex assay
[5] = target: Cyclin-dependent kinase 2/cyclin E1 (Homo sapiens, UniProt P24941); assay: Inhibition of CDK2/Cyclin E (unknown origin) incubated for 30 to 120 mins in presence of ATP by ADP-Glo kinase assay; type: protein-complex assay
CDK7/Cyclin H/MNAT1 = CDK7/Cyclin H/MNAT1 (Homo sapiens, UniProt P50613); assay: Inhibition of CDK7/cyclinH/MAT1 (unknown origin) using RBER-IRStide as substrate incubated for 120 mins in presence of ATP by ADP-Glo kinase assay; type: protein-complex assay
MV4-11 = assay: Antiproliferative activity against human MV4-11 cells assessed as growth inhibition measured after 72 hrs by resazurin assay; type: functional; details: MV4-11, 72 h
Outline: (§2)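 Leukemia cells exposed to compound for 72 h; viability read by resazurin reduction. GI50 (concentration giving 50% inhibition of proliferation) reported as mean ± SD of three independent experiments.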

[6] = target: Cyclin-dependent kinase 4/cyclin D1 (Homo sapiens, UniProt P11802); assay: Inhibition of human recombinant N-terminal GST-tagged CDK4 (S4-E303 residues)/Cyclin D1 (Q4-I295 residues) expressed in sf9 cells using RB-CTF as substrate incubated for 90 mins in presence of ATP by ADP-Glo kinase assay
CDK6/cyclin D3 = CDK6/cyclin D3 (Homo sapiens, UniProt Q00534); assay: Inhibition of human recombinant N-terminal GST-tagged CDK6 (M1-A326 residues) and His6 tagged Cyclin D3 (M1-L292 residues) expressed in sf9 cells using histone H1 (GGGPATPKKAKKL) as substrate incubated for 60 mins in presence of ATP by ADP-Glo kinase assay
CDK2/Cyclin A2 = CDK2/Cyclin A2 (Homo sapiens, UniProt P24941); assay: Inhibition of recombinant full length N-terminal GST tagged human CDK2/CyclinA expressed in baculovirus infected sf9 cells using histone H1 as substrate measured after 30 mins in presence of ATP by ADP-Glo kinase assay
Outline: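 CDK2/cyclin A kinase inhibition; Ki values from the average of at least two experiments.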

CDK9/cyclin T1 = CDK9/cyclin T1 (Homo sapiens, UniProt P50750); assay: Inhibition of human recombinant full length N-terminal GST His6 fused CDK9 (M1 to F372 residues/ N-terminal His6 tagged Cyclin T1 (M1 to K726 residues) expressed in sf9 cells using RBER-IRStide as substrate incubated for 90 mins in presence of ATP by ADP-Glo kinase assay
[7] = target: T1, Cyclin-dependent kinase 5/CDK5 activator 1; assay: as §1; type: cell-based; details: sf9
Target sequence in this assay (Q00535 whole entry): as the sequence (Q00535 whole entry) above
Target sequence in this assay (Q15078 whole entry): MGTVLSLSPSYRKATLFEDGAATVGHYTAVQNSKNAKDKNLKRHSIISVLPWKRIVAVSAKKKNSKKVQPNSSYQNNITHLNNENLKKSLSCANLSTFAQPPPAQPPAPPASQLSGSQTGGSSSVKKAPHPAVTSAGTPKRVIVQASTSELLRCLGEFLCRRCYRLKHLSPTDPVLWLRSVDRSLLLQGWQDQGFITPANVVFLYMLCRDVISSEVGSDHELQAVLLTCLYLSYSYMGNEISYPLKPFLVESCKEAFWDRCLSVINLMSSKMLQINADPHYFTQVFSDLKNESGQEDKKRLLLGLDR

MOLM-13 = assay: Antiproliferative activity against human MOLM13 cells assessed as growth inhibition measured after 72 hrs by resazurin assay; type: functional; details: MOLM-13, 72 h; outline: as §2

Chain of CDK6/cyclin D3 (P30281 whole entry, the tested form may be a part): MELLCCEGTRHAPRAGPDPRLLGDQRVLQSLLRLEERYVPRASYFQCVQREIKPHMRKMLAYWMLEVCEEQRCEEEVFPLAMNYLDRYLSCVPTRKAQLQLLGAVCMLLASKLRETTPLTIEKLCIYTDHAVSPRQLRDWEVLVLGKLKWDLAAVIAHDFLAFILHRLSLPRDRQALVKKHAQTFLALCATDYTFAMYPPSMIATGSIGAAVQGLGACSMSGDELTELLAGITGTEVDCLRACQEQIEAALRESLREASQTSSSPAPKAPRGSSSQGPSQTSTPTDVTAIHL
Chain of CDK6/cyclin D3 (Q00534 whole entry, the tested form may be a part): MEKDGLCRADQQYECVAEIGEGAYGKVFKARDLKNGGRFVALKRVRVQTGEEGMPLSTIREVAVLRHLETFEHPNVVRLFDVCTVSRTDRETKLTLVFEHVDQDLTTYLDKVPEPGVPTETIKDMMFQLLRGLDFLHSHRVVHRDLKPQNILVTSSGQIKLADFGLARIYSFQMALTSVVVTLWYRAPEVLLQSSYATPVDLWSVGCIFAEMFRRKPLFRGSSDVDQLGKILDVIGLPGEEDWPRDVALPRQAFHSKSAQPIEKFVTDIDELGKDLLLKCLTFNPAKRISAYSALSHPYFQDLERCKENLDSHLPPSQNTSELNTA
Chain of Cyclin-dependent kinase 1/cyclin B1 (P06493 whole entry): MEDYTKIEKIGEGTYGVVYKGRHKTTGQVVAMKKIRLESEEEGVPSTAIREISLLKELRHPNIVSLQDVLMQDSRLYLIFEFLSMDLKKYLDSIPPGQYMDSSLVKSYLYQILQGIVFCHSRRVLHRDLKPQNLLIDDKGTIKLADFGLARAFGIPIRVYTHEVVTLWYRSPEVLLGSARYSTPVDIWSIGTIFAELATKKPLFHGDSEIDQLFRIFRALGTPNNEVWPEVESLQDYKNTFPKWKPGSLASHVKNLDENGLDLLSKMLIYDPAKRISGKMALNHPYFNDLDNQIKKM
Chain of Cyclin-dependent kinase 1/cyclin B1 (P14635 whole entry, further chain): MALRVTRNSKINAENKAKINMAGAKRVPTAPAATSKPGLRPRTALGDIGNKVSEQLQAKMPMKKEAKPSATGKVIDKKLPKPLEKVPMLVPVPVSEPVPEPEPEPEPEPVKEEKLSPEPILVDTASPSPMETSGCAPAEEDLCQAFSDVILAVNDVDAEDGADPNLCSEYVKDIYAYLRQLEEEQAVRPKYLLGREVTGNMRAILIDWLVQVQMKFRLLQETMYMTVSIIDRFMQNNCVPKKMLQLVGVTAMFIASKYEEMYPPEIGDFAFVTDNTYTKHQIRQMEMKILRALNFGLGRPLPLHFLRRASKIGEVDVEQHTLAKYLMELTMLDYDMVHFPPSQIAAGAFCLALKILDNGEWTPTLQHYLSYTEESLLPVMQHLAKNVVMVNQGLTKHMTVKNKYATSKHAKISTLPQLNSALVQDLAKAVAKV
Chain of Cyclin-dependent kinase 4/cyclin D1 (P11802 whole entry, the tested form may be a part): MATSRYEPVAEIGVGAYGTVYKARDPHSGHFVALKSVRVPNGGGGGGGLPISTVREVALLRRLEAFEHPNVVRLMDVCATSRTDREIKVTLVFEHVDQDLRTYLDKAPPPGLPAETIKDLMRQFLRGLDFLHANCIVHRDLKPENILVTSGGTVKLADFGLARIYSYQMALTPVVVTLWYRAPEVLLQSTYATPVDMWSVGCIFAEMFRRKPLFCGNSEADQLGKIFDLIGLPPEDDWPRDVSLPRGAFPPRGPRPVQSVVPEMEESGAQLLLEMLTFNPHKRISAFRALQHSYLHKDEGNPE
Chain of Cyclin-dependent kinase 4/cyclin D1 (P24385 whole entry, further chain, the tested form may be a part): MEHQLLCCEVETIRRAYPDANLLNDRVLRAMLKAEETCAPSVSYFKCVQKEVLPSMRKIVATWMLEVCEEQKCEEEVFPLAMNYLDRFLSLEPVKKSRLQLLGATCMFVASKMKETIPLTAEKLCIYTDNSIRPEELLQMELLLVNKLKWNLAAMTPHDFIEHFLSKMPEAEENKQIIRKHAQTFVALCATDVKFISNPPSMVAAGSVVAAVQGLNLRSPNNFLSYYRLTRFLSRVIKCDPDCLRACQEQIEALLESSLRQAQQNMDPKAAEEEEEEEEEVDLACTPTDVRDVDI
Chain of Cyclin-dependent kinase 5/CDK5 activator 1 (Homo sapiens, UniProt Q00535) (Q00535 whole entry): as the sequence (Q00535 whole entry) above
Chain of Cyclin-dependent kinase 5/CDK5 activator 1 (Homo sapiens, UniProt Q00535) (Q15078 whole entry, further chain): as the sequence (Q15078 whole entry) above
Chain of CDK9/cyclin T1 (O60563 whole entry, the tested form may be a part): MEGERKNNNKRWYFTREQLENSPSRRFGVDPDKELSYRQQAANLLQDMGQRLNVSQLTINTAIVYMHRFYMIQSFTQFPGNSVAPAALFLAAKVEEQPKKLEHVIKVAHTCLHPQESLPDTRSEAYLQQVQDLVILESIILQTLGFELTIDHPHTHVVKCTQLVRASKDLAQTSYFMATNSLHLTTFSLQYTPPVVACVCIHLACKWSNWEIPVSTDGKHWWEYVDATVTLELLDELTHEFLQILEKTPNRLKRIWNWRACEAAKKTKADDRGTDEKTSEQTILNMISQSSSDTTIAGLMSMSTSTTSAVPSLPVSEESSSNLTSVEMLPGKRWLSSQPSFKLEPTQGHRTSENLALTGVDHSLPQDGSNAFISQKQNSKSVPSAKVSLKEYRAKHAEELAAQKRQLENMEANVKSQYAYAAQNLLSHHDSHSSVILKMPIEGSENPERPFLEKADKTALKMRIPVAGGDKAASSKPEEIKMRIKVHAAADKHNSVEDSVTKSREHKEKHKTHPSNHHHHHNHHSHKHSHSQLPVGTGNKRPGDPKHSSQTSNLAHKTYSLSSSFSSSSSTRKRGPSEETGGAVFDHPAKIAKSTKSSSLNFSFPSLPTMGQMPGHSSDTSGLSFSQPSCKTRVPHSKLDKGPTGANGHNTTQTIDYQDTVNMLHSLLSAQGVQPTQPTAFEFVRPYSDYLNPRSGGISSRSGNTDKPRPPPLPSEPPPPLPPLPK
Chain of CDK9/cyclin T1 (P50750 whole entry, the tested form may be a part): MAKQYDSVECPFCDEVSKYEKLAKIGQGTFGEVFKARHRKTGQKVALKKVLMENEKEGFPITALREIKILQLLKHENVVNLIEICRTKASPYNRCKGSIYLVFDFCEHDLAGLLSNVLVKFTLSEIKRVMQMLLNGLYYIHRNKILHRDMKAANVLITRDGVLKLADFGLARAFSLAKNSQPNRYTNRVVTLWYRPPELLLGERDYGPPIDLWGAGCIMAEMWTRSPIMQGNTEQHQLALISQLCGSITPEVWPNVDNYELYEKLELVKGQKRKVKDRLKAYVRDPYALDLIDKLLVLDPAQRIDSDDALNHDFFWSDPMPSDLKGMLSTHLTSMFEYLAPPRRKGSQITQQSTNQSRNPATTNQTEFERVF

| inhibition [1] [%] | inhibition [2] | pKi [3] | GI50 (MV4-11) [µM] | SMILES | also measured |
| --- | --- | --- | --- | --- | --- |
| 63 |  |  |  | Cc1c(Nc2ncc3c(n2)CCCC3)cccc1NS(C)(=O)=O |  |
| 77 | 58% | 5.84 | 6 | Cc1ccc(Nc2ncc3c(n2)CCCC3)cc1 | pKi [4]: < 5.30; pKi [5]: < 5.30; pKi (CDK7/Cyclin H/MNAT1): < 5.30; pKi [6]: < 5.30; pKi (CDK6/cyclin D3): < 5.30; pKi (CDK2/Cyclin A2): 5.34; pKi (CDK9/cyclin T1): < 5.30 |
| 22 | 2% |  |  | COc1ccccc1Nc1ncc2c(n1)CCCC2 |  |
|  |  |  |  | CC1(C)CC(=O)c2cnc(NC(=O)c3ccc(F)cc3)nc2C1 | Ki [7]: Not Active |
|  |  | 5.69 | 8.62 | O=C(Nc1cccc(CN2CCCC2)c1)c1n[nH]c2ccccc12 | GI50 (MOLM-13): 3.83 µM |
| 1 | 3% |  |  | COc1ccc(Nc2ncc3c(n2)CCCC3)cc1 |  |
|  |  | 5.76 | 0.84 | COc1ccc(Nc2ncc3c(n2)CCC3)cc1 | GI50 (MOLM-13): 1.1 µM |
| 45 | inactive |  |  | COc1cc(Cl)ccc1Nc1ncc2c(n1)CCCC2 |  |
| 83 | 87% | 5.90 | 3.5 | O=[N+]([O-])c1cccc(Nc2ncc3c(n2)CCCC3)c1 | pKi [4]: < 5.30; pKi [5]: < 5.30; pKi (CDK7/Cyclin H/MNAT1): < 5.30; pKi [6]: < 5.30; pKi (CDK6/cyclin D3): < 5.30; pKi (CDK2/Cyclin A2): 5.96; pKi (CDK9/cyclin T1): < 5.30 |
| 5 | 7% |  |  | FC(F)(F)c1cccc(Nc2ncc3c(n2)CCCC3)c1 |  |
| 9 | inactive |  |  | FC(F)(F)Oc1ccccc1Nc1ncc2c(n1)CCCC2 |  |
| 85 | 93% | 6.00 | 2.28 | COc1cccc(Nc2ncc3c(n2)CCCC3)c1 | pKi [4]: < 5.30; pKi [5]: < 5.30; pKi (CDK7/Cyclin H/MNAT1): < 5.30; pKi [6]: < 5.30; pKi (CDK6/cyclin D3): < 5.30; pKi (CDK2/Cyclin A2): 5.95; pKi (CDK9/cyclin T1): < 5.30 |
| 21 | 7% |  |  | COc1ccc(Nc2ncc3c(n2)CCCC3)c(OC)c1F |  |
| 6 | 7% |  |  | FC(F)(F)c1ccc(Nc2ncc3c(n2)CCCC3)cc1 |  |
| 4 | 2% |  |  | CCOc1ccccc1Nc1ncc2c(n1)CCCC2 |  |
| 82 | 54% | 6.00 | > 10 | Cc1ccccc1Nc1ncc2c(n1)CCCC2 | pKi [4]: < 5.30; pKi [5]: < 5.30; pKi (CDK7/Cyclin H/MNAT1): < 5.30; pKi [6]: < 5.30; pKi (CDK6/cyclin D3): < 5.30; pKi (CDK2/Cyclin A2): 5.39; pKi (CDK9/cyclin T1): < 5.30 |
| 10 | 8% |  |  | FC(F)(F)c1ccccc1Nc1ncc2c(n1)CCCC2 |  |
|  |  | 6.06 | 9.83 | c1ccc(Nc2ncc3c(n2)CCCC3)cc1 | GI50 (MOLM-13): 5.63 µM; pIC50 [3]: 5.75 |
| 78 | 39% | 5.91 | 2.6 | CCc1cccc(Nc2ncc3c(n2)CCCC3)c1 | pKi [4]: < 5.30; pKi [5]: < 5.30; pKi (CDK7/Cyclin H/MNAT1): < 5.30; pKi [6]: < 5.30; pKi (CDK6/cyclin D3): < 5.30; pKi (CDK2/Cyclin A2): < 5.30; pKi (CDK9/cyclin T1): < 5.30 |

— ChEMBL document CHEMBL4396883, “Discovery of CDK5 Inhibitors through Structure-Guided Approach” (ACS Med Chem Lett, 2019)
